Drawing on ChEMBL document CHEMBL3994637, “Broad spectrum anti-infective properties of benzisothiazolones and the parallels in their anti-bacterial and anti-fungal effects” (Bioorg Med Chem Lett, 2017), this text covers MIC and IC50 for 6 compounds.

Values after ≈ are worked out from the molar mass of the structure shown.

In one assay the test system is Staphylococcus aureus. Put plainly: Antibacterial activity against Staphylococcus aureus ATCC 25923 by broth microdilution method. The class given is functional.
Conditions: not given
In turn, `O=c1c2ccccc2sn1-c1ccccc1I` gave an MIC of 12.5 µg/mL (≈ 35.4 µM).
The compound `O=c1c2ccccc2sn1-c1ccccc1F` yielded an MIC of 25 µg/mL (≈ 102 µM).
In turn, `O=c1c2ccccc2sn1-c1cccc(C(F)(F)F)c1` registered an MIC of 6.25 µg/mL (≈ 21.2 µM).
In turn, `O=c1c2ccccc2sn1-c1cccc(F)c1` showed a minimal inhibitory concentration (MIC) of 6.25 µg/mL (≈ 25.5 µM).
The compound `O=c1c2ccccc2sn1Cc1ccc2c(c1)OCO2` displayed a half-maximal inhibitory concentration (IC50) of 2.2 µg/mL (≈ 7.71 µM) and an MIC of 2.6 µg/mL (≈ 9.11 µM).
In turn, `O=c1c2ccccc2sn1-c1cccc(Cl)c1` came in with an MIC of 6.25 µg/mL (≈ 23.9 µM).

Another assay concerns Staphylococcus aureus. Briefly: Antibacterial activity against gentamicin-resistant Staphylococcus aureus ATCC 33592 by broth microdilution method. Type of assay: functional.
Conditions: not given
Compound `O=c1c2ccccc2sn1-c1ccccc1I` registered a minimum inhibitory concentration (MIC) of 12.5 µg/mL (≈ 35.4 µM).
For `O=c1c2ccccc2sn1-c1ccccc1F`, the MIC came out at 12.5 µg/mL (≈ 51 µM).
For `O=c1c2ccccc2sn1-c1cccc(C(F)(F)F)c1`, the minimal inhibitory concentration (MIC) amounted to 6.25 µg/mL (≈ 21.2 µM).
With `O=c1c2ccccc2sn1-c1cccc(F)c1`, inhibition of growth (MIC) required 6.25 µg/mL (≈ 25.5 µM).
On the same count and under the same terms, under `O=c1c2ccccc2sn1-c1cccc(Cl)c1` stands 6.25 µg/mL (≈ 23.9 µM).

The test system of a further assay is Pseudomonas aeruginosa. Put plainly: Antibacterial activity against Pseudomonas aeruginosa ATCC BAA-427 by broth microdilution method. Type of assay: functional.
Conditions: not given
The gist of the method: (§1)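 Bacteria were tested by the NCCLS method in Mueller Hinton broth, with gentamicin and norfloxacin as reference drugs.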
The compound `O=c1c2ccccc2sn1-c1ccccc1I` showed a minimal inhibitory concentration (MIC) of over 50 µg/mL.
The compound `O=c1c2ccccc2sn1-c1ccccc1F` came in with an MIC of over 50 µg/mL.
On the same count and under the same terms, the value for `O=c1c2ccccc2sn1-c1cccc(C(F)(F)F)c1` was over 50 µg/mL; that for `O=c1c2ccccc2sn1-c1cccc(F)c1` was over 50 µg/mL.
Regarding `O=c1c2ccccc2sn1Cc1ccc2c(c1)OCO2`, the half-maximal inhibitory concentration (IC50) was over 50 µg/mL and the MIC was over 50 µg/mL.
In turn, `O=c1c2ccccc2sn1-c1cccc(Cl)c1` gave a minimal inhibitory concentration (MIC) of over 50 µg/mL.

For a further assay, the system named is Sporothrix schenckii. Briefly: Anti-fungal activity against Sporothrix schenckii after 48 hrs by broth microdilution method. The class given is functional.
Conditions: not given
Regarding `O=c1c2ccccc2sn1-c1ccccc1I`, inhibition of growth (MIC) required 25 µg/mL (≈ 70.8 µM).
Regarding `O=c1c2ccccc2sn1-c1ccccc1F`, 12.5 µg/mL (≈ 51 µM) was the least that counted as inhibitory (MIC).
Same read-out and setting: under `O=c1c2ccccc2sn1-c1cccc(C(F)(F)F)c1` stands 12.5 µg/mL (≈ 42.3 µM).
In the case of `O=c1c2ccccc2sn1-c1cccc(F)c1`, the MIC is 12.5 µg/mL (≈ 51 µM).
`O=c1c2ccccc2sn1Cc1ccc2c(c1)OCO2` gave a half-maximal inhibitory concentration (IC50) of 0.3 µg/mL (≈ 1.05 µM) and an MIC of 0.5 µg/mL (≈ 1.75 µM).
In turn, `O=c1c2ccccc2sn1-c1cccc(Cl)c1` showed a minimum inhibitory concentration (MIC) of 12.5 µg/mL (≈ 47.8 µM).

In the next assay the test system is Klebsiella pneumoniae. Briefly: Antibacterial activity against Klebsiella pneumoniae ATCC 27736 by broth microdilution method.
Conditions: not given
The class given is functional. The essentials: as §1
The compound `O=c1c2ccccc2sn1-c1ccccc1I` came in with a minimum inhibitory concentration (MIC) of over 50 µg/mL.
For the compound `O=c1c2ccccc2sn1-c1ccccc1F`, the MIC was over 50 µg/mL.
As to `O=c1c2ccccc2sn1-c1cccc(C(F)(F)F)c1`, the minimum inhibitory concentration (MIC) was over 50 µg/mL.
In turn, `O=c1c2ccccc2sn1-c1cccc(F)c1` came in with an MIC of over 50 µg/mL.
Regarding `O=c1c2ccccc2sn1Cc1ccc2c(c1)OCO2`, the IC50 was over 50 µg/mL and the minimal inhibitory concentration (MIC) was over 50 µg/mL.
Turning to `O=c1c2ccccc2sn1-c1cccc(Cl)c1`, the MIC was over 50 µg/mL.

Another assay deals with Staphylococcus aureus. Put plainly: Antibacterial activity against Staphylococcus aureus ATCC 29213 by broth microdilution method.
Conditions: not given
The class given is functional.
Turning to `O=c1c2ccccc2sn1-c1ccccc1I`, the MIC was 12.5 µg/mL (≈ 35.4 µM).
For the compound `O=c1c2ccccc2sn1-c1ccccc1F`, the MIC came out at 12.5 µg/mL (≈ 51 µM).
Same read-out and setting: under `O=c1c2ccccc2sn1-c1cccc(C(F)(F)F)c1` stands 6.25 µg/mL (≈ 21.2 µM).
Same read-out and setting: under `O=c1c2ccccc2sn1-c1cccc(F)c1` stands 12.5 µg/mL (≈ 51 µM).
The compound `O=c1c2ccccc2sn1Cc1ccc2c(c1)OCO2` yielded a half-inhibitory concentration (IC50) of 1.9 µg/mL (≈ 6.66 µM) and a minimal inhibitory concentration (MIC) of 2.5 µg/mL (≈ 8.76 µM).
For the compound `O=c1c2ccccc2sn1-c1cccc(Cl)c1`, inhibition of growth (MIC) required 6.25 µg/mL (≈ 23.9 µM).

In a further assay the test system is Staphylococcus aureus. Briefly: Antibacterial activity against methicillin-resistant Staphylococcus aureus ATCC 700699 by broth microdilution method. Type of assay: functional. Particulars: Mu50.
`O=c1c2ccccc2sn1-c1ccccc1I` came in with a minimum inhibitory concentration (MIC) of 25 µg/mL (≈ 70.8 µM).
`O=c1c2ccccc2sn1-c1ccccc1F`: the MIC amounted to 6.25 µg/mL (≈ 25.5 µM).
`O=c1c2ccccc2sn1-c1cccc(C(F)(F)F)c1` yielded a minimal inhibitory concentration (MIC) of 6.25 µg/mL (≈ 21.2 µM).
The same measure, in the same setting: under `O=c1c2ccccc2sn1-c1cccc(F)c1` stands 6.25 µg/mL (≈ 25.5 µM).
The compound `O=c1c2ccccc2sn1Cc1ccc2c(c1)OCO2` yielded an IC50 of 0.6 µg/mL (≈ 2.1 µM) and an MIC of 1 µg/mL (≈ 3.5 µM).
On to `O=c1c2ccccc2sn1-c1cccc(Cl)c1`, for which 3.12 µg/mL (≈ 11.9 µM) was the least that counted as inhibitory (MIC).

The test system of another assay is Escherichia coli. Put plainly: Antibacterial activity against Escherichia coli ATCC 9637 by broth microdilution method. The class given is functional. To be noted: W. The gist of the method:
as §1
Turning to `O=c1c2ccccc2sn1-c1ccccc1I`, the MIC is over 50 µg/mL.
Turning to `O=c1c2ccccc2sn1-c1ccccc1F`, the minimal inhibitory concentration (MIC) is over 50 µg/mL.
In the case of `O=c1c2ccccc2sn1-c1cccc(C(F)(F)F)c1`, the minimum inhibitory concentration (MIC) was over 50 µg/mL.
`O=c1c2ccccc2sn1-c1cccc(F)c1` gave an MIC of over 50 µg/mL.
`O=c1c2ccccc2sn1Cc1ccc2c(c1)OCO2` registered a half-inhibitory concentration (IC50) of over 50 µg/mL and an MIC of over 50 µg/mL.
The compound `O=c1c2ccccc2sn1-c1cccc(Cl)c1` displayed a minimal inhibitory concentration (MIC) of over 50 µg/mL.

Another assay deals with Plasmodium falciparum. Put plainly: Antimalarial activity against chloroquine-sensitive Plasmodium falciparum 3D7 after 72 hrs by SYBR Green-1 staining based fluorescence assay. The class given is functional. Particulars: 3D7, 72 h.
`O=c1c2ccccc2sn1-c1ccccc1I` came in with an IC50 of over 2 µM.
Compound `O=c1c2ccccc2sn1-c1ccccc1F` gave a concentration for half-maximal inhibition (IC50) of over 2 µM.
In turn, `O=c1c2ccccc2sn1-c1cccc(C(F)(F)F)c1` showed an IC50 of over 2 µM.
In turn, `O=c1c2ccccc2sn1-c1cccc(F)c1` showed an IC50 of over 2 µM.
With `O=c1c2ccccc2sn1Cc1ccc2c(c1)OCO2`, the IC50 is over 2 µM.
On the same count and under the same terms, the value for `O=c1c2ccccc2sn1-c1cccc(Cl)c1` was over 2 µM.

The test system of the next assay is Aspergillus fumigatus. Briefly: Anti-fungal activity against Aspergillus fumigatus after 48 hrs by broth microdilution method. The class given is functional.
Conditions: not given
On to `O=c1c2ccccc2sn1-c1ccccc1I`, for which the minimal inhibitory concentration (MIC) was determined as 50 µg/mL (≈ 142 µM).
For the compound `O=c1c2ccccc2sn1-c1ccccc1F`, 25 µg/mL (≈ 102 µM) was the least that counted as inhibitory (MIC).
The same measure, in the same setting: under `O=c1c2ccccc2sn1-c1cccc(C(F)(F)F)c1` stands 25 µg/mL (≈ 84.7 µM); under `O=c1c2ccccc2sn1-c1cccc(F)c1`, 25 µg/mL (≈ 102 µM).
In the case of `O=c1c2ccccc2sn1Cc1ccc2c(c1)OCO2`, the IC50 is 1.5 µg/mL (≈ 5.26 µM) and the lowest concentration to inhibit growth (MIC) was 1.7 µg/mL (≈ 5.96 µM).
In turn, `O=c1c2ccccc2sn1-c1cccc(Cl)c1` returned a minimum inhibitory concentration (MIC) of 25 µg/mL (≈ 95.5 µM).

The next assay deals with Cryptococcus neoformans. Put plainly: Anti-fungal activity against Cryptococcus neoformans after 48 hrs by broth microdilution method.
Conditions: not given
Type of assay: functional.
For the compound `O=c1c2ccccc2sn1-c1ccccc1I`, the MIC turned out to be 25 µg/mL (≈ 70.8 µM).
As to `O=c1c2ccccc2sn1-c1ccccc1F`, the minimal inhibitory concentration (MIC) is 12.5 µg/mL (≈ 51 µM).
As to `O=c1c2ccccc2sn1-c1cccc(C(F)(F)F)c1`, the lowest concentration to inhibit growth (MIC) was 12.5 µg/mL (≈ 42.3 µM).
Consider `O=c1c2ccccc2sn1-c1cccc(F)c1`, for which the minimum inhibitory concentration (MIC) was found to be 12.5 µg/mL (≈ 51 µM).
`O=c1c2ccccc2sn1Cc1ccc2c(c1)OCO2`: the IC50 is 0.8 µg/mL (≈ 2.8 µM) and the MIC turned out to be 0.8 µg/mL (≈ 2.8 µM).
For the compound `O=c1c2ccccc2sn1-c1cccc(Cl)c1`, the MIC stood at 12.5 µg/mL (≈ 47.8 µM).

A further assay deals with Trichophyton mentagrophytes. Put plainly: Anti-fungal activity against Trichophyton mentagrophytes after 48 hrs by broth microdilution method. The class given is functional.
Conditions: not given
`O=c1c2ccccc2sn1-c1ccccc1I` came in with an MIC of 25 µg/mL (≈ 70.8 µM).
The same measure, in the same setting: under `O=c1c2ccccc2sn1-c1ccccc1F` stands 12.5 µg/mL (≈ 51 µM).
Turning to `O=c1c2ccccc2sn1-c1cccc(C(F)(F)F)c1`, the minimum inhibitory concentration (MIC) turned out to be 12.5 µg/mL (≈ 42.3 µM).
`O=c1c2ccccc2sn1-c1cccc(F)c1` gave an MIC of 12.5 µg/mL (≈ 51 µM).
Still for that read-out and setting: the value for `O=c1c2ccccc2sn1Cc1ccc2c(c1)OCO2` was 1.5 µg/mL (≈ 5.26 µM); that for `O=c1c2ccccc2sn1-c1cccc(Cl)c1` was 12.5 µg/mL (≈ 47.8 µM).

Another assay concerns Candida albicans. Put plainly: Anti-fungal activity against Candida albicans after 48 hrs by broth microdilution method. The class given is functional.
Conditions: not given
Take `O=c1c2ccccc2sn1-c1ccccc1I`: 25 µg/mL (≈ 70.8 µM) was the least that counted as inhibitory (MIC).
Consider `O=c1c2ccccc2sn1-c1ccccc1F`, for which the lowest concentration to inhibit growth (MIC) was 12.5 µg/mL (≈ 51 µM).
For the compound `O=c1c2ccccc2sn1-c1cccc(C(F)(F)F)c1`, the MIC is 25 µg/mL (≈ 84.7 µM).
`O=c1c2ccccc2sn1-c1cccc(F)c1`: the minimum inhibitory concentration (MIC) stood at 12.5 µg/mL (≈ 51 µM).
`O=c1c2ccccc2sn1Cc1ccc2c(c1)OCO2` showed an IC50 of 0.56 µg/mL (≈ 1.96 µM) and an MIC of 0.7 µg/mL (≈ 2.45 µM).
As for `O=c1c2ccccc2sn1-c1cccc(Cl)c1`, the MIC was determined as 25 µg/mL (≈ 95.5 µM).

Another assay concerns Candida parapsilosis. Put plainly: Anti-fungal activity against Candida parapsilosis ATCC 22019 after 48 hrs by broth microdilution method. Particulars: Lodderomyces parapsilosis, ATCC 22019, 48 h. Type of assay: functional.
`O=c1c2ccccc2sn1-c1ccccc1I` displayed an MIC of 25 µg/mL (≈ 70.8 µM).
As for `O=c1c2ccccc2sn1-c1ccccc1F`, the lowest concentration to inhibit growth (MIC) was 12.5 µg/mL (≈ 51 µM).
On to `O=c1c2ccccc2sn1-c1cccc(C(F)(F)F)c1`, for which inhibition of growth (MIC) required 25 µg/mL (≈ 84.7 µM).
Compound `O=c1c2ccccc2sn1-c1cccc(F)c1` gave an MIC of 12.5 µg/mL (≈ 51 µM).
The same measure, in the same setting: the value for `O=c1c2ccccc2sn1Cc1ccc2c(c1)OCO2` was over 50 µg/mL; that for `O=c1c2ccccc2sn1-c1cccc(Cl)c1` was 25 µg/mL (≈ 95.5 µM).
